Assay outcomes (PubChem)
T cruzi growth-1: T. cruzi proliferation inhibition. 77,000 compounds, 5.9% hits. AID 624255. inhibition, % at 8.34 µM. T. cruzi beta-gal in NIH3T3, GalScreen luminescence, 90 h;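 active = mean inhibition above about 93%, with at least 55% of replicates each passing it, limit read from the data, passing the limit was not always enough; inconclusive = only one of those two conditions holds; inactive = neither condition holds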
GASC1 inh: blocks human GASC-1 (KDM4C) demethylase activity. AID 720574. 96,000 compounds, 0.15% hits. Q9H3R0. inhibition, % at 12.5 µM. GST-KDM4C 2-372, H3K9me3 peptide, LANCE TR-FRET;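 active = mean replicate inhibition above about 25%, with at least 55% of replicates also reaching it, limit read from the data, passing the limit was not always enough; inconclusive = only one of those two conditions met; inactive = neither condition met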
Target sequence (Q9H3R0 2-372 limits assumed): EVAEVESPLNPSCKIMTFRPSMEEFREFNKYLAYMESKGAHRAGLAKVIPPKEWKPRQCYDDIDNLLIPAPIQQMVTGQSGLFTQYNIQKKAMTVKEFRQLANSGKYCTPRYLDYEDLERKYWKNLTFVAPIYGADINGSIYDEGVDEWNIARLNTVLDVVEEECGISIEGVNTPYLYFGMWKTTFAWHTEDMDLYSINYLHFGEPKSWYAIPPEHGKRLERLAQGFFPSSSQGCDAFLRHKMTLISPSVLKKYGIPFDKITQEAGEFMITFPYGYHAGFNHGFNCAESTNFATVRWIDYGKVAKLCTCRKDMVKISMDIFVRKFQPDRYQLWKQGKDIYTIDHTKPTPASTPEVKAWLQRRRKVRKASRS
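Test system – GST-tagged GASC-1 (JMJD2C) catalytic fragment, aa 2-372 · Medium – HEPES buffer, pH 7.5, plus ascorbate · Reagent – H3K9me3 peptide with Fe(II)/2OG · Compound – one test concentration per compound · Timing – 30 min reaction, 60 min detection, RT · Technique – TR-FRET with Eu antibody and ULight streptavidin, EDTA stop · Read-out basis – inhibition from TR-FRET ratio decrease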
IDH1 R132H inh: blocks human IDH1 R132H reductase activity; O75874; diaphorase/resazurin fluorescence, 60 min; inhibition, % at 10 µM; 70,000 compounds, 0.18% hits; AID 624101; in the data active = inhibition above about 34%; inconclusive = no clear call, values can overlap the other calls; inactive = below about 11%;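 note: 0% = DMSO and 100% = no enzyme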
Target sequence (O75874 whole entry R132H): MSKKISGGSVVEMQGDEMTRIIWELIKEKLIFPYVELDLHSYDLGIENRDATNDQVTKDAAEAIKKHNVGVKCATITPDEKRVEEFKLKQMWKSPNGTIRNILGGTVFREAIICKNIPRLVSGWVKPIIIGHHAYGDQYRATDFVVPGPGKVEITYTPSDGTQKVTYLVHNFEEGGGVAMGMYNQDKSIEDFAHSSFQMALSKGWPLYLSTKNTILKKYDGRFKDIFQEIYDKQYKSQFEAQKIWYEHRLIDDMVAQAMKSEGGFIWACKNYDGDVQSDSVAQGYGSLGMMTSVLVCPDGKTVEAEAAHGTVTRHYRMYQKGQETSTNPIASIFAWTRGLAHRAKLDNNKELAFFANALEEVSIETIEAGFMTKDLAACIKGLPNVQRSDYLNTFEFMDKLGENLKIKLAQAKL
T cruzi growth-2: Trypanosoma cruzi proliferation inhibition; 5,600 compounds, 72% hits; inhibition, % at 8.35 µM; shares compounds with T cruzi growth-1; T. cruzi beta-gal in NIH3T3, GalScreen luminescence, 90 h;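 active = mean replicate inhibition above about 95% and at least 55% of replicates individually reaching it, limit read from the data; inconclusive = only one of the two criteria is met; inactive = neither criterion is met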
T cruzi growth-3: inhibitors of T. cruzi proliferation. shares compounds with T cruzi growth-1. T. cruzi beta-gal in NIH3T3, GalScreen luminescence, 90 h. inhibition, % at 2.09 µM. 5,600 compounds, 21% hits. AID 651740;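 active = mean inhibition above about 95%, with at least 55% of replicates also reaching it, limit read from the data; inconclusive = meets just one of the two conditions; inactive = meets neither condition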;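 note: plate controls were neutral control median for no effect and positive control median for full effect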
3T3 cytotox: cytotoxicity in mouse NIH/3T3 fibroblasts | shares compounds with T cruzi growth-1 | NIH/3T3 viability, CellTiter-Glo ATP luminescence, 90 h | cytotoxicity (signal decrease), % at 8.35 µM | 5,600 compounds, 14% hits | AID 651742;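 active = mean signal decrease across replicates above about 35% based on untreated-well scatter, with enough replicates individually passing, limit read from the data; inconclusive = no rule stated though some were filed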;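 note: 0% = median of neutral control wells and 100% = median of positive control wells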
3T3 cytotox 2: NIH/3T3 (mouse) viability loss | AID 651744 | NIH/3T3 viability, CellTiter-Glo ATP luminescence, 90 h | shares compounds with T cruzi growth-1 | inhibition, % at 24.9 µM | 5,600 compounds, 56% hits;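 active = mean loss of cell viability signal at or above a set limit, and enough replicates individually reaching it; inconclusive = meets only the mean limit or only the replicate share; inactive = meets neither condition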;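 note: 0% = median of neutral control wells and 100% = median of positive control wells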
Numbers without * were called inactive; ? = inconclusive; . = not tested or not shown; ! = not confirmed by another sample. Only a selection was taken, and hits are over-represented in it overall.

SMILES | T cruzi growth-1 | GASC1 inh | IDH1 R132H inh | T cruzi growth-2 | T cruzi growth-3 | 3T3 cytotox | 3T3 cytotox 2
C[C@H](CO)N1C[C@H](C)[C@@H](CN(C)C(=O)C2CCOCC2)Oc2ncc(C#Cc3ccccc3F)cc2C1=O | 40.2 | . | . | . | . | . | .
CC(C)NC(=O)Nc1ccc2c(c1)C(=O)N([C@@H](C)CO)C[C@@H](C)[C@H](CN(C)Cc1ccccc1)OCCCC[C@H](C)O2 | 102.0*! | 0.4 | 1.5 | 63.8 | -3.3 | -18.0 | 12.4
C[C@H](CO)N1C[C@H](C)[C@H](CN(C)Cc2ccccn2)Oc2cc(-c3ccncc3)ccc2S1(=O)=O | 105.9* | -0.9 | 6.7 | 89.2 | 84.4 | 10.1 | 27.6
O=C(C[C@H]1C[C@@H]2c3cc(NC(=O)c4cccnc4)ccc3O[C@@H]2[C@@H](CO)O1)NCc1cccnc1 | -1.7 | 2.8 | -0.2 | . | . | . | .
CC(C)NC(=O)Nc1ccc2c(c1)CC(=O)N([C@H](C)CO)C[C@H](C)[C@H](CN(C)S(=O)(=O)c1ccc(Cl)cc1)O2 | 102.2* | -1.7 | -8.5 | -51.8 | -24.0 | -30.4 | 9.1
C[C@@H]1CN([C@@H](C)CO)C(=O)c2cc(NC(=O)CCN3CCOCC3)ccc2O[C@@H]1CN(C)CC1CCCCC1 | -8.1 | -0.6 | 3.6 | . | . | . | .
Cn1c(=O)[nH]c2ncn(C)c2c1=O | . | . | 0.0 | . | . | . | .
COc1cccc(-c2ccc([C@H]3[C@@H](CO)N4CCCCN(C(=O)NC(C)C)C[C@H]34)cc2)c1 | 116.7* | -0.2 | . | 107.6* | 68.9 | -6.3 | 60.5*
Cn1cnc(CCNC(=O)C[C@@H]2CC[C@H]3[C@@H](COC[C@@H](O)CN3C(=O)C3CC3)O2)c1 | 104.2* | -1.5 | . | 102.2* | -25.2 | -22.6 | -22.6
C[C@H]1CN([C@@H](C)CO)C(=O)c2cc(NC(=O)Cc3cn(C)c4ccccc34)ccc2O[C@@H]1CN(C)Cc1ccc(C(F)(F)F)cc1 | 93.1 | 1.0 | -0.3 | . | . | . | .
CO[C@@H]1CN(C)C(=O)c2ccc(NS(=O)(=O)c3cccc(Cl)c3)cc2OC[C@@H](C)NC[C@H]1C | 13.7 | 0.9 | 0.0 | . | . | . | .
COc1ccc(S(=O)(=O)N2CCCCN3[C@@H](CO)[C@H](c4ccc(C5=CCCC5)cc4)[C@@H]3C2)cc1 | ? | 1.4 | . | 103.9* | 88.4 | 26.6 | 104.3*
CN(C)C(=O)c1ccc(-c2ccc([C@@H]3[C@H](CO)N4CCCCN(C(=O)C5CC5)C[C@@H]34)cc2)cc1 | 67.4 | 0.1 | . | . | . | . | .
C[C@H](CO)N1C[C@H](C)[C@@H](CN(C)Cc2ccccn2)Oc2cc(-c3ccccc3)ccc2S1(=O)=O | 50.8 | 1.0 | . | . | . | . | .
CS(=O)(=O)N1CCCCN2[C@H](C1)[C@H](c1ccc(C3=CCCC3)cc1)[C@@H]2CO | ? | 1.2 | . | 60.4 | 25.9 | 19.5 | 8.5
C[C@H](CO)N1C[C@H](C)[C@H](CN(C)Cc2ccc(C(=O)Nc3ccccc3N)cc2)Oc2c(NC(=O)c3cnccn3)cccc2C1=O | . | -0.5 | -0.3 | . | . | . | .
Cn1cnc(S(=O)(=O)N2CCCCN3[C@H](CO)[C@@H](c4ccc(C#CC5CC5)cc4)[C@H]3C2)c1 | 53.4 | . | . | . | . | . | .
C[C@@H]1CN([C@@H](C)CO)C(=O)c2cc(NC(=O)Nc3cccc4ccccc34)ccc2O[C@@H](C)CCCCO[C@H]1CN(C)C(=O)C1CCCCC1 | 46.1 | -0.7 | . | . | . | . | .
CN1C(=O)c2cc(NC(=O)c3ccc(Cl)cc3)ccc2OC[C@H]2O[C@H](CC(=O)NCc3cccc(F)c3)CC[C@H]21 | 100.8* | -0.8 | . | 67.5 | 47.0 | 0.7 | 14.3
CC(C)CC#Cc1ccc2c(c1)O[C@H](CN(C)C(=O)Cc1ccncc1)[C@H](C)CN([C@H](C)CO)S2(=O)=O | 73.6 | 0.1 | -0.1 | . | . | . | .
COc1ccc(-c2cnc3c(c2)C(=O)N([C@H](C)CO)C[C@H](C)[C@@H](CN(C)C(=O)Cc2ccncc2)O3)cc1 | 111.9* | -0.5 | 10.4 | 54.8 | 59.0 | -31.1 | -7.0
CC(C)NC[C@H]1[C@H](c2ccc(C3=CCCCC3)cc2)[C@@H](CO)N1C(=O)NC(C)C | 98.3* | -3.1 | . | 104.4* | 48.4 | 33.1 | 104.3*
CC(C)C(=O)Nc1ccc2c(c1)C(=O)N(C)[C@H]1CC[C@H](CC(=O)NCc3ccccc3)O[C@@H]1CO2 | 103.5* | 1.0 | . | 98.4* | 4.6 | -9.0 | -26.5
CO[C@@H]1CC[C@@H]2CCN(C)C(=O)[C@@H](C)N(C)C(=O)c3cccc(C#N)c3OC[C@H]1O2 | 23.3 | 0.5 | . | . | . | . | .
C[C@H](CO)N1C[C@H](C)[C@H](CN(C)C(=O)Nc2cccc3ccccc23)Oc2ccc(NC(=O)CCC(F)(F)F)cc2CC1=O | 28.1 | 0.6 | -3.2 | . | . | . | .
SMILES | T cruzi growth-1 | GASC1 inh | IDH1 R132H inh | T cruzi growth-2 | T cruzi growth-3 | 3T3 cytotox | 3T3 cytotox 2
C[C@@H]1CN([C@@H](C)CO)S(=O)(=O)c2ccc(-c3ccccc3)cc2O[C@@H]1CN(C)Cc1ccncc1 | 31.1 | 1.9 | . | . | . | . | .
Cc1ccc(S(=O)(=O)N(C)C[C@H]2OCCCC[C@H](C)Oc3ccc(NS(=O)(=O)c4cccs4)cc3C(=O)N([C@H](C)CO)C[C@@H]2C)cc1 | 67.6 | -0.9 | . | . | . | . | .
C[C@@H]1CCCCO[C@H](CN(C)C(=O)Nc2ccc(F)cc2)[C@H](C)CN([C@H](C)CO)C(=O)c2cc(NC(=O)Cc3ccccc3)ccc2O1 | 105.2* | 1.3 | -18.6 | 111.1* | 53.3 | -11.7 | -6.8
Cc1cc(C(=O)Nc2cccc3c2O[C@H](CN(C)C)[C@H](C)CN([C@H](C)CO)C3=O)n(C)n1 | -29.0 | 0.2 | -2.8 | . | . | . | .
C[C@@H]1CN([C@@H](C)CO)C(=O)Cc2cc(NC(=O)C3CC3)ccc2O[C@H]1CN(C)C(=O)Nc1ccc(C(F)(F)F)cc1 | 8.5 | -1.2 | -0.3 | . | . | . | .
Cc1ccc(-c2ccc3c(c2)O[C@H](CN(C)Cc2cncnc2)[C@H](C)CN([C@H](C)CO)S3(=O)=O)cc1 | . | -1.3 | -1.0 | . | . | . | .
C[C@H]1CN([C@@H](C)CO)C(=O)c2cccc(NC(=O)Nc3ccc(F)cc3)c2O[C@H]1CN(C)S(=O)(=O)c1cccs1 | -126.7 | 0.7 | 1.0 | . | . | . | .
Cc1ccc(S(=O)(=O)N(C)C[C@@H]2Oc3cc(C4=CCCC4)ccc3S(=O)(=O)N([C@H](C)CO)C[C@H]2C)cc1 | . | 0.2 | 0.2 | . | . | . | .
COc1ccc(NC(=O)N(C)C[C@@H]2OCCCC[C@@H](C)Oc3ccc(NS(=O)(=O)c4ccc(C)cc4)cc3C(=O)N([C@H](C)CO)C[C@@H]2C)cc1 | 0.1 | -0.1 | . | . | . | . | .
C[C@H](CO)N1C[C@H](C)[C@@H](CN(C)Cc2ccc(Cl)c(Cl)c2)Oc2ccc(NC(=O)NC3CCCCC3)cc2C1=O | 7.2 | -0.5 | 2.0 | . | . | . | .
N#C[C@H]1[C@H](c2ccc(C#Cc3ccc(F)cc3)cc2)[C@H](CO)N1C(=O)C1CCCC1 | 103.8* | 0.1 | . | 100.5* | 71.0 | -7.7 | 81.7*
